An excerpt weighted towards active compounds, which were near 3.7% of everything screened.
hERG rescue = compounds protecting human hERG from proarrhythmic drug block | CHO-hERG, FluxOR thallium flux, dofetilide IC70 present | activation (rescue from dofetilide block), less the hit threshold, % at 10 µM | hit rate 0.51% among 310,000;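 active = activation above the mean of controls blocked by dofetilide plus 5 SD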;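 note: thallium influx through hERG after potassium depolarization seen as dye fluorescence rise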
Kir21 inh = blocks the mouse Kir2.1 inward-rectifier potassium channel | P35561 | HEK293-Kir2.1, FluxOR thallium flux fluorescence; active compounds read low | B-score at 10 µM | hit rate 0.85% among 310,000 | AID 1672;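 active = fluorescence ratio B-score at or below minus 3 SD of library scores, with starting-brightness B-score within 2 SD, cut at about -4.2 in these data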;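 note: channel flux triggered by added potassium and thallium sulfate stimulus; B-score of peak minus minimum fluorescence over baseline after thallium stimulus; more negative B-score means stronger Kir2.1 block with less thallium influx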
Target sequence (P35561 whole entry, looked up): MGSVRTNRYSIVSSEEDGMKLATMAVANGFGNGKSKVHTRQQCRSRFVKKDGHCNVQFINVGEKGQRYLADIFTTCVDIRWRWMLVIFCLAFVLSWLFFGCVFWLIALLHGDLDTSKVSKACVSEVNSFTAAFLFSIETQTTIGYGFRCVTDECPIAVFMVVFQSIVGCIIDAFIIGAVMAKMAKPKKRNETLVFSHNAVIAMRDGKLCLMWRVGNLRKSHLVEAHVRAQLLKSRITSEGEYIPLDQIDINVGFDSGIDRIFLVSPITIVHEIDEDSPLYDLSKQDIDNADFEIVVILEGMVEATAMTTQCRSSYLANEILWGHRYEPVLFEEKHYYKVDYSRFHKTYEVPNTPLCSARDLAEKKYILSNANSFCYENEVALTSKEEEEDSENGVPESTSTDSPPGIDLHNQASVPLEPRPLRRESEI
KCNK9 inh-1 = inhibitors of human KCNK9 two-pore domain potassium channel; Q9NPC2; HEK293 KCNK9, FluxOR thallium flux fluorescence; active compounds read low; B-score at 10 µM; hit rate 1.2% among 310,000; AID 488922;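 active = ratio B-score over 3 SD below the library mean, with starting fluorescence within 5 SD of its mean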;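 note: negative B-score means less thallium flux so channel inhibition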
Target sequence (Q9NPC2 whole entry, looked up, the tested form may be a part): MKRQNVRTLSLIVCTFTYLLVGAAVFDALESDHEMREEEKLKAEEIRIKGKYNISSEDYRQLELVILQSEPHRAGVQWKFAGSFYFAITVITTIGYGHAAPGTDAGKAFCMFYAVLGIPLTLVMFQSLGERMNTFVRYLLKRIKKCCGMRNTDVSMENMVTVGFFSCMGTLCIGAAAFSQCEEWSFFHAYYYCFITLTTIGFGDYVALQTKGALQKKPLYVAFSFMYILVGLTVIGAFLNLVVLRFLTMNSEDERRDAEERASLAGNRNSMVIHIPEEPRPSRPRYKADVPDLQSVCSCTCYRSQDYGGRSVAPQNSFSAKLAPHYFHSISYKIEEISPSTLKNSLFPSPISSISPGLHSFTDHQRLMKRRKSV
KCNQ1 block = inhibitors of human KCNQ1 potassium channel | P51787 | CHO-K1 KCNQ1, FluxOR thallium flux fluorescence; active compounds read high | B-score at 10 µM | hit rate 1.3% among 310,000 | AID 2642;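 active = compounds whose thallium flux B-score, printed positive for inhibition, exceeds three library SD while starting fluorescence stays within three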;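 note: channel opened by potassium depolarization with thallium stimulus after 20 min compound exposure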
KCNQ1 act = human KCNQ1 channel potentiation or activation | hit rate 0.35% among 310,000 | B-score at 10 µM | CHO-K1 KCNQ1, thallium flux FluxOR fluorescence; active compounds read high;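 active = fluorescence ratio B-score, a plate-corrected score, at least three library SD, with initial intensity B-score within 5 SD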
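Assay system: CHO-K1 cells stably expressing KCNQ1. Medium: assay buffer for compound exposure, DMSO matched across wells. Timing: 37 °C overnight plating, 90-min dark dye load, 20-min compound pretreatment. Signal: kinetic FluxOR fluorescence, 10 s baseline plus 110 s post-stimulus.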
KCNK3 block = human KCNK3 channel inhibition, primary screen | CHO-KCNK3 thallium flux, FluxOR fluorescence; active compounds read low | B-score at 10 µM | O14649 | hit rate 0.84% among 340,000;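 active = B-score under library mean minus 4 SD, starting fluorescence ratio at most library mean plus 5 SD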;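 note: more negative B-score means stronger inhibition of thallium flux through KCNK3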
hERG inh = counter-screen for Kir2.1 inhibitors: effect on human hERG; shares compounds with Kir21 inh; hERG-expressing cells, thallium flux; inhibition, % at 10 µM; hit rate 20% among 320;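 note: host cells are CHO cells stably expressing hERG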
KCNK9 inh-2 = tests whether Kir2.1 inhibitors also affect human KCNK9; shares compounds with Kir21 inh; KCNK9-expressing cells, ion flux inhibition; inhibition, % at 10 µM; hit rate 5% among 320
Kir21 ephys inh = blocks mouse Kir2.1 current in automated electrophysiology; shares compounds with Kir21 inh; Kir2.1 cells, automated patch-clamp current inhibition; inhibition, % at 25 µM; hit rate 71% among 320
KCNQ1 block val = human KCNQ1 channel inhibition, validation assay; shares compounds with KCNQ1 block; KCNQ1 cell line, FluxOR thallium flux fluorescence; inhibition, % at 10 µM; hit rate 93% among 1,600; AID 588353;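 active = primary screen active, with duplicate mean exceeding buffer control mean plus 3 SD of buffer wells, cut at about 28% in these data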
CHO Tl flux = counter-screen for KCNQ1 inhibitors: effect in parental CHO cells; hit rate 21% among 1,600; parental CHO-K1, FluxOR thallium flux fluorescence ratio; active compounds read low; zero means no signal rise above baseline; AID 588366; fluorescence ratio (Tl flux) at 10 µM; shares compounds with KCNQ1 block;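 active = mean of duplicate thallium-flux fluorescence ratios in parental host cells more than 5 SD below the buffer control mean, cut at about 0.38 in these data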;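 note: ratio is peak minus minimum fluorescence divided by baseline fluorescence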
KCNQ1 ephys val = human KCNQ1 inhibition validated by electrophysiology; shares compounds with KCNQ1 block; KCNQ1-CHO cells, automated patch clamp current; calls only at 10 µM; hit rate 20% among 490; AID 624120;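 active = KCNQ1 current drop exceeding 3 SD of negative control wells, seen in both duplicate runs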;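 note: steady state current during a 2 s step from -80 to +40 mV; negative values mean current inhibition and positive values mean potentiation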
KCNQ2 spec = KCNQ1 inhibitor that also blocks rat KCNQ2 channel | KCNQ2 cells, FluxOR thallium flux fluorescence | shares compounds with KCNQ1 block | inhibition, % at 10 µM | hit rate 71% among 1,600;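 active = mean percent inhibition of the KCNQ2 thallium signal more than 5 SD above the buffer-only control wells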;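 note: KCNQ2 expressed in CHO cells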
KCNQ1-KCNE1 inh = human KCNQ1/KCNE1 inhibition in KCNQ1 specificity screen | shares compounds with KCNQ1 block | KCNQ1/KCNE1 cells, FluxOR thallium flux fluorescence | inhibition, % at 10 µM | hit rate 77% among 1,600 | AID 652147;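 active = mean percent inhibition of duplicate wells above the buffer-only control mean plus 3 SD of those controls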
KCNK9 inh conf = human KCNK9 inhibitor confirmation; shares compounds with KCNK9 inh-1; HEK293 KCNK9 cells, FluxOR thallium flux fluorescence; inhibition, % at 10 µM; hit rate 43% among 4,900; AID 492992;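 active = thallium signal inhibited by more than 5 SD of the compound-free buffer control wells, on both duplicate plates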
Kir21 sel = selectivity of KCNK9 modulators against mouse Kir2.1. inhibition, % at 10 µM. Kir2.1 cells, FluxOR thallium flux fluorescence. shares compounds with KCNK9 inh-1. hit rate 4% among 4,900;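 active = thallium signal drop more than 5 SD beyond the mean of the no-compound control wells, seen in both duplicate plates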;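 note: signal is fluorescence rise after thallium addition divided by baseline fluorescence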
KCNK9 uninduced = second check of KCNK9 modulator effects in non-induced HEK293 cells; AID 492997; hit rate 40% among 4,900; shares compounds with KCNK9 inh-1; FluxOR thallium flux; inhibition, % at 10 µM;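 active = thallium signal drop beyond 5 SD of the untreated control mean, on both duplicate plates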
KCNK3 inh conf = confirmation of human KCNK3 two-pore domain potassium channel inhibitors; hit rate 99% among 2,400; CHO-KCNK3 thallium flux, FluxOR fluorescence; 0% buffer, 100% carvedilol maximal block; shares compounds with KCNK3 block; AID 651638; ratio percent of control, % at 10 µM;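 active = ratio percent of control, averaged over triplicates, above buffer control mean plus 5 SD, cut at about 64% in these data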;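 note: ratio is the fluorescence rise from min to max over baseline after thallium stimulus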
KCNK3 uninduced = activity in cells without induced KCNK3 expression | shares compounds with KCNK3 block | non-induced KCNK3 parental cells, FluxOR thallium flux; active compounds read low | thallium flux ratio (lower = more inhibition) at 10 µM | hit rate 40% among 2,400 | AID 651747;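 active = thallium flux ratio, averaged over three wells, more than 5 SD below the buffer control mean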;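 note: host cells are CHO cells without KCNK3 induction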
Large screens that a line does not name were inactive (follow-up assays come after a bar, where shown). Unless noted, the rule behind the calls is not given here.

Cc1cccc(S(=O)(=O)c2c(C)cc(C)[nH]c2=O)c1	none
CCOC(=O)c1c(NC(=O)CSc2nnc(C)c(=O)[nH]2)sc(C)c1-c1ccc(C)cc1	none | KCNK9 inh conf inactive | Kir21 sel inactive | KCNK9 uninduced inactive
COc1cc2c(cc1OC)-c1nc3ccccc3c(=O)n1C(C)(C)C2	none
COc1ccc2cc(C(=O)C3CCCN(C(=O)CCc4ccccn4)C3)ccc2c1 (stereo unspecified)	none | KCNK9 inh conf inactive | Kir21 sel inactive | KCNK9 uninduced inactive
Cc1ccc(-c2nc3ccccn3c2NCc2ccc3c(c2)OCO3)cc1	Kir21 inh -7.06, KCNK9 inh-1 -17.1, KCNQ1 block 10, KCNK3 block -9.94 | hERG inh 63.0% | KCNK9 inh-2 56.0% | Kir21 ephys inh inactive | KCNQ1 block val 118.5 | CHO Tl flux inactive | KCNQ1 ephys val inactive | KCNQ2 spec 112.7% | KCNQ1-KCNE1 inh 188.5% | KCNK9 inh conf 51.5% | Kir21 sel inactive | KCNK9 uninduced inactive | KCNK3 inh conf 142.7 | KCNK3 uninduced inactive
CC(Oc1cccc(Cl)c1)C(=O)Nc1cc(S(=O)(=O)N2CCCCC2)ccc1N1CCOCC1 (stereo unspecified)	KCNQ1 block 9 | KCNQ1 block val 69 | CHO Tl flux inactive | KCNQ2 spec 94% | KCNQ1-KCNE1 inh 95%
O=[N+]([O-])c1cccc(-c2csc(Nc3ccccc3)n2)c1	KCNK3 block -13.5 | hERG inh inactive | KCNK9 inh-2 inactive | Kir21 ephys inh inactive | KCNK3 inh conf 124.3 | KCNK3 uninduced 0.139
Cc1cc(NC(=O)CSc2nc(CC(C)(C)C)nc3c2c(=O)n(C)c(=O)n3C)no1	none | hERG inh inactive | KCNK9 inh-2 inactive | Kir21 ephys inh inactive
O=C(NC(=S)Nc1nc2c(s1)CCCC2)c1ccccc1	none
Cc1cc(C)cc(OCC(O)CN2CCC(CN3C(=O)c4cccc5cccc(c45)C3=O)CC2)c1 (stereo unspecified)	KCNQ1 block 9, KCNK3 block -9.5 | KCNQ1 block val 128 | CHO Tl flux inactive | KCNQ1 ephys val inactive | KCNQ2 spec 99% | KCNQ1-KCNE1 inh 138% | KCNK9 inh conf inactive | Kir21 sel inactive | KCNK9 uninduced inactive | KCNK3 inh conf 111 | KCNK3 uninduced inactive
CCc1ccccc1NC(=O)CN(C)C(=O)CSc1nc2cc(Cl)ccc2s1	none
CCOC(=O)CSc1nc(Cc2ccccc2)nc2ccccc12	Kir21 inh -5.99, KCNK9 inh-1 -13.4 | hERG inh inactive | KCNK9 inh-2 inactive | Kir21 ephys inh 31.9% | KCNK9 inh conf 36.0% | Kir21 sel inactive | KCNK9 uninduced inactive | KCNK3 inh conf 96.3 | KCNK3 uninduced inactive
COCCN(C(=O)COC(=O)c1ccc(Cl)s1)c1c(N)n(Cc2ccccc2)c(=O)[nH]c1=O	none
CCOC(=O)N1CCC(n2c(SCC(=O)Nc3ccccc3OC)nc3ccccc3c2=O)CC1	KCNQ1 block 6, KCNK3 block -8.9 | KCNQ1 block val 82 | CHO Tl flux 0.38 | KCNQ2 spec 109% | KCNQ1-KCNE1 inh 136% | KCNK9 inh conf inactive | Kir21 sel inactive | KCNK9 uninduced inactive | KCNK3 inh conf 110 | KCNK3 uninduced 0.15
Cc1ccc(Nc2nc(NCCO)c3ccccc3n2)cc1C	Kir21 inh -6.9, KCNQ1 block 7, KCNK3 block -12 | KCNQ1 block val 102 | CHO Tl flux inactive | KCNQ1 ephys val inactive | KCNQ2 spec 66% | KCNQ1-KCNE1 inh 84% | KCNK3 inh conf 128 | KCNK3 uninduced inactive
N#CC1=C(N)NC(SCc2ccc(Br)cc2)=C(C#N)C12CCCCC2	KCNK9 inh-1 -6.8, KCNQ1 block 18, KCNK3 block -12 | KCNQ1 block val 140 | CHO Tl flux 0.31 | KCNQ2 spec 115% | KCNQ1-KCNE1 inh 159% | KCNK3 inh conf 126 | KCNK3 uninduced 0.13
CC(C)(C)n1nnnc1C(c1ccc(Cl)cc1)N1CCCc2ccccc21 (stereo unspecified)	KCNK9 inh-1 -11, KCNQ1 block 6 | KCNQ1 block val 82 | CHO Tl flux inactive | KCNQ2 spec 88% | KCNQ1-KCNE1 inh 85% | KCNK9 inh conf 56% | Kir21 sel inactive | KCNK9 uninduced 42% | KCNK3 inh conf 131 | KCNK3 uninduced 0.13
Cc1noc(C)c1COC(=O)CCN1c2ccccc2Sc2ccccc21	Kir21 inh -7.3, KCNK3 block -9.66 | hERG inh inactive | KCNK9 inh-2 inactive | Kir21 ephys inh 10.4% | KCNK3 inh conf 125.7 | KCNK3 uninduced 0.137
CSc1cccc(NC(=O)N2CCc3ccc(NC(=O)c4ccccn4)cc3C2)c1	KCNQ1 block 6, KCNK3 block -11 | KCNQ1 block val 112 | CHO Tl flux inactive | KCNQ1 ephys val inactive | KCNQ2 spec 104% | KCNQ1-KCNE1 inh 178% | KCNK3 inh conf 112 | KCNK3 uninduced 0.16
O=C1[C@@H]2[C@@H]3C[C@@H]([C@H]4ON=C(c5ccc(Cl)cc5)[C@@H]34)[C@@H]2C(=O)N1C1CCCCC1	none | KCNK9 inh conf inactive | Kir21 sel inactive | KCNK9 uninduced inactive
CCc1ccccc1NC(=O)COc1ccc(N2CC(C(N)=O)CC2=O)cc1 (stereo unspecified)	none
CCOC(=O)c1cccc(NC(=O)CSc2nnnn2C)c1	none
Nc1ccc(C2(c3ccc(N)cc3)OC(=O)c3ccccc32)cc1	none
CC1CSC(N(C(=O)c2ccc(S(C)(=O)=O)cc2)c2ccc(Cl)cc2)=N1 (stereo unspecified)	none
C=CCc1ccc(OCC(O)CN2CCc3ccccc3C2)c(OC)c1 (stereo unspecified)	Kir21 inh -5.82, KCNK3 block -8.96 | hERG inh 56.0% | KCNK9 inh-2 inactive | Kir21 ephys inh 24.7% | KCNK3 inh conf 103.0 | KCNK3 uninduced 0.141
CC(C)OC(=O)/C(=C\c1cccnc1)NC(=O)c1ccccc1	none
